{"source": "ChEMBL document CHEMBL1122814", "about": "“Selective thromboxane synthetase inhibitors. 1. 1-[(Aryloxy)alkyl]-1H-imidazoles” (J Med Chem, 1985)"}
{"molecular_target": "T1, 11-beta-hydroxylase (Cytochrome P450 11B1, mitochondrial) (Rattus norvegicus, UniProt P15393)", "T1 sequence (P15393 whole entry)": "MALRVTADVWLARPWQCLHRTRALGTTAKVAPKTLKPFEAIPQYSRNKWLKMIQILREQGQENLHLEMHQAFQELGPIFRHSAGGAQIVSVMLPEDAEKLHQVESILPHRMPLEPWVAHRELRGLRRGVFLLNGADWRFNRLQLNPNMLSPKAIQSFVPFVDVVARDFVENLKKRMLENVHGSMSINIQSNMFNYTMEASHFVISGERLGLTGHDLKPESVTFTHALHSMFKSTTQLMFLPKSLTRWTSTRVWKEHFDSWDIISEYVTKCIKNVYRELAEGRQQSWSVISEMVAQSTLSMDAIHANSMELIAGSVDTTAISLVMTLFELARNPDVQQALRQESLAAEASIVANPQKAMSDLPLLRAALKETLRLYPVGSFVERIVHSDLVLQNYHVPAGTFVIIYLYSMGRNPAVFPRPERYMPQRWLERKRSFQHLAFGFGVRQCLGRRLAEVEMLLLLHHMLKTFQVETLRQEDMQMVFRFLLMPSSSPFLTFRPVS", "assay": "Inhibition of rat adrenal 11-beta-hydroxylase at 10e-5 M", "conditions": "rat adrenal 11-beta-hydroxylase (adrenal enzyme preparation)", "how_it_was_run": "(§1)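 Washed adrenal mitochondria from three male Charles River rats, used within 30 min. Incubated at 37 °C, pH 7.4 (HEPES/sucrose/MgCl2/KH2PO4/malate) with 50 μM [14C]-11-deoxycorticosterone and test drug, 5-min preincubation then 10 min with mitochondria. Extracted into CH2Cl2. Substrate and corticosterone separated by silica TLC and counted by scintillation.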", "units": {"inhibition at 0.0001 M": "%"}}
{"smiles": "c1ccc(OCCn2ccnc2)cc1", "inhibition at 0.0001 M": 72}
{"molecular_target": "T2, Thromboxane-A synthase (Homo sapiens, UniProt P24557)", "T2 sequence (P24557 whole entry)": "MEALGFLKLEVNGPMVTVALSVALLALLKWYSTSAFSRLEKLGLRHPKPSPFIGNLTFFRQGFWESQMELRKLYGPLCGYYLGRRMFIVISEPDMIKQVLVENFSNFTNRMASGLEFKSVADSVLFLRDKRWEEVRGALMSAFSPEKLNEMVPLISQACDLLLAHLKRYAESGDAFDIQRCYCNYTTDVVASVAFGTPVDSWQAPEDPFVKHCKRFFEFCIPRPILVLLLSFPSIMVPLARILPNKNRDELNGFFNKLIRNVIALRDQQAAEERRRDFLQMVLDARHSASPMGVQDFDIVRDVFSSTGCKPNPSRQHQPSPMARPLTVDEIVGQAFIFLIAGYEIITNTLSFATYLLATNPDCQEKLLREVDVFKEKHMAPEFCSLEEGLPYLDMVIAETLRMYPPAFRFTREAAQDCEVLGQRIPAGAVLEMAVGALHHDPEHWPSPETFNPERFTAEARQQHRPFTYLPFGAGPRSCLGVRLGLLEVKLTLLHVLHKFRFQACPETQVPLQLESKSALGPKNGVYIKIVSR", "assay": "Inhibitory activity against thromboxane A2 synthetase", "conditions": "not given", "how_it_was_run": "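Human platelet microsomes, cyclooxygenase inactivated with 30 μM indomethacin (30 min, 0 °C). Compound preincubated 2 min on ice, pH 7.8 phosphate. Then 1 min on ice with freshly made PGH2 (from 0.1 mM arachidonic acid and ram seminal vesicle microsomes). Stopped with EtOH. TxB2 measured by RIA in triplicate; dose-response curves over several concentrations.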", "units": {"IC50": "nM"}}
{"smiles": "N#Cc1cccc(OCCn2ccnc2)c1", "IC50": 3500}
{"smiles": "CC(C)c1[nH]c2ccccc2c1Cn1ccnc1", "IC50": 15}
{"smiles": "c1ccc(OCCn2ccnc2)cc1", "IC50": 660}
{"smiles": "O=C(O)Cc1ccccc1OCCn1ccnc1", "IC50": "> 10000"}
{"smiles": "CN(C)C(=O)c1ccc(OCCn2ccnc2)cc1", "IC50": 1100}
{"smiles": "CNC(=O)c1ccc(OCCn2ccnc2)cc1", "IC50": 860}
{"smiles": "NC(=O)c1ccc(OCCn2ccnc2)cc1", "IC50": 56}
{"smiles": "CCOC(=O)c1ccc(OCCCn2ccnc2)cc1", "IC50": 3000}
{"smiles": "O=C(O)Cc1ccc(OCCn2ccnc2)cc1", "IC50": 32}
{"smiles": "CCOC(=O)COc1ccc(OCCn2ccnc2)cc1", "IC50": 610}
{"smiles": "N#Cc1ccc(OCCn2ccnc2)cc1", "IC50": 13000}
{"smiles": "NC(=O)Nc1ccc(OCCn2ccnc2)cc1", "IC50": 840}
{"smiles": "NC(=O)c1ccccc1OCCn1ccnc1", "IC50": 22000}
{"smiles": "O=C(O)c1cccc(OCCn2ccnc2)c1", "IC50": 530}
{"smiles": "O=C(O)c1ccccc1OCCn1ccnc1", "IC50": "> 10000"}
{"smiles": "c1cn(CCOc2ccc(-c3nnn[nH]3)cc2)cn1", "IC50": 15}
{"smiles": "Nc1ccc(OCCn2ccnc2)cc1", "IC50": "> 50000"}
{"smiles": "CC(=O)Nc1ccc(OCCn2ccnc2)cc1", "IC50": 4000}
{"smiles": "O=C(O)c1ccc(OCCCn2ccnc2)cc1", "IC50": 27}
{"smiles": "CCOC(=O)c1ccccc1OCCn1ccnc1", "IC50": 4400}
{"smiles": "CCOC(=O)Cc1ccccc1OCCn1ccnc1", "IC50": 2000}
{"smiles": "O=C(NC(=O)c1ccc(OCCn2ccnc2)cc1)c1ccccc1", "IC50": 180}
{"smiles": "O=C(O)COc1ccc(OCCn2ccnc2)cc1", "IC50": 95}
{"smiles": "O=[N+]([O-])c1ccc(OCCn2ccnc2)cc1", "IC50": "> 50000"}
{"smiles": "CCOC(=O)Cc1ccc(OCCn2ccnc2)cc1", "IC50": 2900}
{"smiles": "NS(=O)(=O)c1ccc(OCCn2ccnc2)cc1", "IC50": "> 50000"}
{"smiles": "NC(=O)Cc1ccc(OCCn2ccnc2)cc1", "IC50": 1800}
{"smiles": "CC(=O)NC(=O)c1ccc(OCCn2ccnc2)cc1", "IC50": 630}
{"smiles": "NC(=O)COc1ccc(OCCn2ccnc2)cc1", "IC50": 850}
{"smiles": "c1c[nH]cn1", "note": "[IMIDAZOLE]", "IC50": 670000}
{"smiles": "COc1ccc2c(c1)c(CC(=O)O)c(C)n2C(=O)c1ccc(Cl)cc1", "note": "[INDOMETHACIN]", "IC50": "> 100000"}
{"molecular_target": "T3, Cytochrome P450 11B1, mitochondrial (Rattus norvegicus, UniProt P15393)", "T3 sequence (P15393 whole entry)": "T1 sequence (P15393 whole entry)", "assay": "Inhibition of rat adrenal 11-beta-hydroxylase", "conditions": "not given", "how_it_was_run": "as §1", "units": {"IC50": "nM"}}
{"smiles": "CC(C)c1[nH]c2ccccc2c1Cn1ccnc1", "IC50": 2000}
{"smiles": "NC(=O)c1ccc(OCCn2ccnc2)cc1", "IC50": 10000}
{"smiles": "O=C(O)c1cccc(OCCn2ccnc2)c1", "IC50": "> 100000"}
{"smiles": "O=C(O)COc1ccc(OCCn2ccnc2)cc1", "IC50": "> 100000"}
{"smiles": "NC(=O)COc1ccc(OCCn2ccnc2)cc1", "IC50": "> 100000"}
{"smiles": "O=C(O)c1ccc(OCCn2ccnc2)cc1", "note": "[DAZOXIBEN]", "IC50": "> 100000"}
